Legend:
[1] = Pharmacokinetic analysis, plasma and tissue concentration; assay type: in vivo, CD1 mice; details: CD1, mouse, 1 mg/kg
KP-4 transplanted tumor = assay: KP-4 xenograft, 6 days of treatment followed by 3 days off-drug; assay type: in vivo, BALB/c Nude mice; details: compared with vehicle group
MCL-1 = MCL-1 protein in KP-4 transplanted tumor homogenate; assay type: in vivo, BALB/c Nude mice; details: KP-4 xenograft, BS-HH-002 5.4 mg/kg, versus vehicle group
Method in brief: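 The model was KP-4 subcutaneous xenografts in BALB/c Nude mice. Tumors from at least five mice in each of the vehicle, gemcitabine and test compound (5.4 mg/kg) groups were analysed. MCL-1 and BCL-XL protein levels were measured by Western blot with β-actin or β-Tubulin as internal reference.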

TIP30/CC3 = assay: Immunofluorescence of TIP30/CC3 in KP-4 tumor sections; assay type: in vivo, BALB/c Nude mice; details: BS-HH-002 at 3.0 mg/kg, p = 0.004, p = 0.461

COC(=O)C[C@](O)(CCCC(C)(C)O)C(=O)O[C@@H]1C(OC)=C[C@]23CCCN2CCc2cc4c(cc2[C@H]13)OCO4 [HHT, homoharringtonine]
concentration at 2 h ([1]; bone marrow, po): 669 ng/mL
concentration at 8 h ([1]; bone marrow, po): 48.6 ng/mL
concentration at 0.5 h ([1]; bone marrow, sc): 141 ng/mL
concentration at 2 h ([1]; bone marrow, sc): 412 ng/mL
concentration at 8 h ([1]; bone marrow, sc): 43.5 ng/mL
concentration at 0.5 h ([1]; brain, sc): 11 ng/mL
concentration at 2 h ([1]; brain, sc): 6.37 ng/mL
concentration at 8 h ([1]; brain, sc): 4.97 ng/mL
concentration at 0.5 h ([1]; esophagus, po): 607 ng/mL
concentration at 0.5 h ([1]; esophagus, sc): 138 ng/mL
concentration at 2 h ([1]; esophagus, sc): 185 ng/mL
concentration at 8 h ([1]; esophagus, sc): 52.6 ng/mL
concentration at 0.5 h ([1]; heart, po): 125 ng/mL
concentration at 2 h ([1]; heart, po): 321 ng/mL
concentration at 8 h ([1]; heart, po): 156 ng/mL
concentration at 0.5 h ([1]; heart, sc): 541 ng/mL
concentration at 2 h ([1]; heart, sc): 254 ng/mL
concentration at 8 h ([1]; heart, sc): 115 ng/mL
concentration at 0.5 h ([1]; kidney, po): 25.4 ng/mL
concentration at 2 h ([1]; kidney, po): 117 ng/mL
concentration at 8 h ([1]; kidney, po): 33.5 ng/mL
concentration at 0.5 h ([1]; kidney, sc): 2010 ng/mL
concentration at 2 h ([1]; kidney, sc): 796 ng/mL
concentration at 8 h ([1]; kidney, sc): 95.6 ng/mL
concentration at 24 h ([1]; kidney, sc): 5.04 ng/mL
concentration at 0.5 h ([1]; large intestine, po): 105 ng/mL
concentration at 2 h ([1]; large intestine, po): 528 ng/mL
concentration at 8 h ([1]; large intestine, po): 689 ng/mL
concentration at 0.5 h ([1]; large intestine, sc): 1030 ng/mL
concentration at 2 h ([1]; large intestine, sc): 807 ng/mL
concentration at 8 h ([1]; large intestine, sc): 502 ng/mL
concentration at 24 h ([1]; large intestine, sc): 35.4 ng/mL
concentration at 0.5 h ([1]; liver, po): 184 ng/mL
concentration at 2 h ([1]; liver, po): 296 ng/mL
concentration at 8 h ([1]; liver, po): 173 ng/mL
concentration at 0.5 h ([1]; liver, sc): 983 ng/mL
concentration at 2 h ([1]; liver, sc): 615 ng/mL
concentration at 8 h ([1]; liver, sc): 80.2 ng/mL
concentration at 24 h ([1]; liver, sc): 4.53 ng/mL
concentration at 0.5 h ([1]; lung, po): 135 ng/mL
concentration at 2 h ([1]; lung, po): 807 ng/mL
concentration at 8 h ([1]; lung, po): 73.6 ng/mL
concentration at 0.5 h ([1]; lung, sc): 693 ng/mL
concentration at 2 h ([1]; lung, sc): 287 ng/mL
concentration at 8 h ([1]; lung, sc): 62.5 ng/mL
concentration at 24 h ([1]; lung, sc): 5.8 ng/mL
concentration at 0.5 h ([1]; pancreas, po): 85.8 ng/mL
concentration at 2 h ([1]; pancreas, po): 228 ng/mL
concentration at 8 h ([1]; pancreas, po): 211 ng/mL
concentration at 24 h ([1]; pancreas, po): 4.86 ng/mL
concentration at 0.5 h ([1]; pancreas, sc): 753 ng/mL
concentration at 2 h ([1]; pancreas, sc): 512 ng/mL
concentration at 8 h ([1]; pancreas, sc): 215 ng/mL
concentration at 24 h ([1]; pancreas, sc): 5.62 ng/mL
concentration at 0.5 h ([1]; plasma, po): 14.8 ng/mL
concentration at 2 h ([1]; plasma, po): 47.7 ng/mL
concentration at 8 h ([1]; plasma, po): 13.7 ng/mL
concentration at 0.5 h ([1]; plasma, sc): 166 ng/mL
concentration at 2 h ([1]; plasma, sc): 48.9 ng/mL
concentration at 8 h ([1]; plasma, sc): 11.1 ng/mL
concentration at 24 h ([1]; plasma, sc): 0.929 ng/mL
concentration at 0.5 h ([1]; spleen, po): 184 ng/mL
concentration at 2 h ([1]; spleen, po): 742 ng/mL
concentration at 8 h ([1]; spleen, po): 225 ng/mL
concentration at 0.5 h ([1]; spleen, sc): 1990 ng/mL
concentration at 2 h ([1]; spleen, sc): 1290 ng/mL
concentration at 8 h ([1]; spleen, sc): 282 ng/mL
concentration at 24 h ([1]; spleen, sc): 16.5 ng/mL
concentration at 0.5 h ([1]; stomach, po): 1360 ng/mL
concentration at 2 h ([1]; stomach, po): 806 ng/mL
concentration at 8 h ([1]; stomach, po): 870 ng/mL
concentration at 0.5 h ([1]; stomach, sc): 999 ng/mL
concentration at 2 h ([1]; stomach, sc): 587 ng/mL
concentration at 8 h ([1]; stomach, sc): 128 ng/mL
concentration at 24 h ([1]; stomach, sc): 9.84 ng/mL

Nc1ccn([C@@H]2O[C@H](CO)[C@@H](O)C2(F)F)c(=O)n1 [gemcitabine, Gemcitabine]
tumor volume (KP-4 transplanted tumor): decreased significantly
MCL-1 protein level in tumor cells (MCL-1): no significant difference
CC3 protein expression (TIP30/CC3): significantly increased
